Converted amounts (≈) assume the structure as drawn.
Assays:
[1] = system: Pseudomonas aeruginosa; test: Antimicrobial activity against Pseudomonas aeruginosa at 4 ug/ml after 24 hrs by agar diffusion technique; type: functional; details: read-out: DIZ
How it was run: (§1)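 Strains came from a university microbiology department. Inocula were 10⁶ CFU/mL. Mueller-Hinton agar was seeded with culture, poured 3–4 mm thick, and 10 mm cups were bored. Compounds were dissolved in DMF (10 mg/mL stock), diluted, and the solution was placed in the cups. Plates were incubated at 37 °C overnight. Inhibition zone diameter (mm) was read at 24 h.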

[2] = system: Pseudomonas aeruginosa; test: Antimicrobial activity against Pseudomonas aeruginosa at 16 ug/ml after 24 hrs by agar diffusion technique; type: functional; details: read-out: DIZ; how it was run: as §1
[3] = system: Pseudomonas aeruginosa; test: Antimicrobial activity against Pseudomonas aeruginosa at 64 ug/ml after 24 hrs by agar diffusion technique; type: functional; details: read-out: DIZ; how it was run: as §1
[4] = system: Pseudomonas aeruginosa; test: Antimicrobial activity against Pseudomonas aeruginosa at 128 ug/ml after 24 hrs by agar diffusion technique; type: functional; details: read-out: DIZ; how it was run: as §1
[5] = system: Pseudomonas aeruginosa; test: Antimicrobial activity against Pseudomonas aeruginosa at 512 ug/ml after 24 hrs by agar diffusion technique; type: functional; details: read-out: DIZ; how it was run: as §1
[6] = system: Escherichia coli; test: Antimicrobial activity against Escherichia coli at 4 ug/ml after 24 hrs by agar diffusion technique; type: functional; details: read-out: DIZ; how it was run: as §1
[7] = system: Escherichia coli; test: Antimicrobial activity against Escherichia coli at 16 ug/ml after 24 hrs by agar diffusion technique; type: functional; details: read-out: DIZ; how it was run: as §1
[8] = system: Escherichia coli; test: Antimicrobial activity against Escherichia coli at 64 ug/ml after 24 hrs by agar diffusion technique; type: functional; details: read-out: DIZ; how it was run: as §1
[9] = system: Escherichia coli; test: Antimicrobial activity against Escherichia coli at 128 ug/ml after 24 hrs by agar diffusion technique; type: functional; details: read-out: DIZ; how it was run: as §1
[10] = system: Escherichia coli; test: Antimicrobial activity against Escherichia coli at 512 ug/ml after 24 hrs by agar diffusion technique; type: functional; details: read-out: DIZ; how it was run: as §1
[11] = system: Klebsiella pneumoniae; test: Antimicrobial activity against Klebsiella pneumoniae at 4 ug/ml after 24 hrs by agar diffusion technique; type: functional; details: read-out: DIZ; how it was run: as §1
[12] = system: Klebsiella pneumoniae; test: Antimicrobial activity against Klebsiella pneumoniae at 16 ug/ml after 24 hrs by agar diffusion technique; type: functional; details: read-out: DIZ; how it was run: as §1
[13] = system: Klebsiella pneumoniae; test: Antimicrobial activity against Klebsiella pneumoniae at 64 ug/ml after 24 hrs by agar diffusion technique; type: functional; details: read-out: DIZ; how it was run: as §1
[14] = system: Klebsiella pneumoniae; test: Antimicrobial activity against Klebsiella pneumoniae at 128 ug/ml after 24 hrs by agar diffusion technique; type: functional; details: read-out: DIZ; how it was run: as §1
[15] = system: Klebsiella pneumoniae; test: Antimicrobial activity against Klebsiella pneumoniae at 512 ug/ml after 24 hrs by agar diffusion technique; type: functional; details: read-out: DIZ; how it was run: as §1
[16] = system: Staphylococcus aureus; test: Antimicrobial activity against Staphylococcus aureus at 4 ug/ml after 24 hrs by agar diffusion technique; type: functional; details: read-out: DIZ; how it was run: as §1
[17] = system: Staphylococcus aureus; test: Antimicrobial activity against Staphylococcus aureus at 16 ug/ml after 24 hrs by agar diffusion technique; type: functional; details: read-out: DIZ; how it was run: as §1
[18] = system: Staphylococcus aureus; test: Antimicrobial activity against Staphylococcus aureus at 64 ug/ml after 24 hrs by agar diffusion technique; type: functional; details: read-out: DIZ; how it was run: as §1
[19] = system: Staphylococcus aureus; test: Antimicrobial activity against Staphylococcus aureus at 128 ug/ml after 24 hrs by agar diffusion technique; type: functional; details: read-out: DIZ; how it was run: as §1
[20] = system: Staphylococcus aureus; test: Antimicrobial activity against Staphylococcus aureus at 512 ug/ml after 24 hrs by agar diffusion technique; type: functional; details: read-out: DIZ; how it was run: as §1
[21] = system: Pseudomonas aeruginosa; test: Antimicrobial activity against Pseudomonas aeruginosa after 24 hrs by agar diffusion technique; type: functional; details: for MIC: Pseudomonas aeruginosa, 24 h
How it was run: (§2)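 Agar cup diffusion on Mueller-Hinton agar seeded from 10⁶ CFU/mL suspensions, with 10 mm cups in a 3–4 mm layer. Compounds were in DMF (10 mg/mL stock) at several concentrations. Plates were incubated at 37 °C and zones measured after 24 h. MIC was taken as the intercept of the plot of log concentration against inhibition zone diameter.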

[22] = system: Escherichia coli; test: Antimicrobial activity against Escherichia coli after 24 hrs by agar diffusion technique; type: functional; details: for MIC: Escherichia coli, 24 h; how it was run: as §2
[23] = system: Klebsiella pneumoniae; test: Antimicrobial activity against Klebsiella pneumoniae after 24 hrs by agar diffusion technique; type: functional; details: for MIC: Klebsiella pneumoniae, 24 h; how it was run: as §2
[24] = system: Staphylococcus aureus; test: Antimicrobial activity against Staphylococcus aureus after 24 hrs by agar diffusion technique; type: functional; details: for MIC: Staphylococcus aureus, 24 h; how it was run: as §2
[25] = Octanol-phosphate buffer partition coefficient, log D at pH 7.4 by spectrophotometry; type: physicochemical
How it was run: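 Shake-flask method. A 0.2 mg/mL stock was diluted into pH 7.4 phosphate buffer and mixed with an equal volume of n-octanol, phases mutually presaturated and protected from light. Samples were vortexed 3 min, then shaken 5 h at 25 °C. Both phases were assayed by UV at 270–280 nm. D is the molar concentration ratio, octanol to aqueous.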

Row | Structure (SMILES) | zone of inhibition at 4 µg/mL [1] | zone of inhibition at 16 µg/mL [2] | zone of inhibition at 64 µg/mL [3] | zone of inhibition at 128 µg/mL [4] | zone of inhibition at 512 µg/mL [5] | zone of inhibition at 4 µg/mL [6] | zone of inhibition at 16 µg/mL [7] | zone of inhibition at 64 µg/mL [8] | zone of inhibition at 128 µg/mL [9] | zone of inhibition at 512 µg/mL [10] | zone of inhibition at 4 µg/mL [11] | zone of inhibition at 16 µg/mL [12] | zone of inhibition at 64 µg/mL [13] | zone of inhibition at 128 µg/mL [14] | zone of inhibition at 512 µg/mL [15] | zone of inhibition at 4 µg/mL [16] | zone of inhibition at 16 µg/mL [17] | zone of inhibition at 64 µg/mL [18] | zone of inhibition at 128 µg/mL [19] | zone of inhibition at 512 µg/mL [20] | other results
1 | CCn1cc(C(=O)O)c(=O)c2cc(F)c(N3CC[N+](CCO)(CCO)CC3)cc21.[Br-] | 0 mm | 0 mm | 0 mm | 0 mm | 0 mm | 0 mm | 4 mm | 7 mm | 9 mm | 12 mm | 0 mm | 0 mm | 4 mm | 5 mm | 11 mm | 0 mm | 0 mm | 0 mm | 0 mm | 14 mm | logMIC [21]: 2.71; MIC [21]: > 512 µg/mL; logMIC [22]: 0.6; MIC [22]: 4 µg/mL; logMIC [23]: 1; MIC [23]: 10 µg/mL; logMIC [24]: 2.11; MIC [24]: 128 µg/mL; logD [25]: 0.158
2 | CCn1cc(C(=O)O)c(=O)c2cc(F)c(N3CCN(Cn4cnc5ccccc54)CC3)cc21 | 0 mm | 0 mm | 0 mm | 0 mm | 15 mm | 0 mm | 3 mm | 6 mm | 7 mm | 10 mm | 0 mm | 0 mm | 3 mm | 8 mm | 20 mm | 0 mm | 0 mm | 0 mm | 0 mm | 3 mm | logMIC [21]: 2.11; MIC [21]: 128 µg/mL (≈ 285 µM); logMIC [22]: 0.6; MIC [22]: 4 µg/mL (≈ 8.9 µM); logMIC [23]: 1.15; MIC [23]: 14 µg/mL (≈ 31.1 µM); logMIC [24]: 2.11; MIC [24]: 128 µg/mL (≈ 285 µM); logD [25]: -0.043

Source: ChEMBL document CHEMBL1137764, “Design, synthesis, antibacterial activity and physicochemical parameters of novel N-4-piperazinyl derivatives of norfloxacin” (Bioorg Med Chem, 2009)
